Measured values taken from ChEMBL document CHEMBL2163251, “Synthesis and pharmacological evaluation of indolinone derivatives as novel ghrelin receptor antagonists” (Bioorg Med Chem, 2012).
One block for each molecule: values may come before it. Activity calls are given as the source filed them. No cut-off for these calls is given here.

Key:
[1] = target: T1, Growth hormone secretagogue receptor type 1 (Homo sapiens, UniProt Q92847); test: Antagonist activity at human GHSR1 expressed in CHO-CREluc cells after 4 hrs by Luciferase reporter assay; type: functional, cell-based
T1 sequence (Q92847 whole entry): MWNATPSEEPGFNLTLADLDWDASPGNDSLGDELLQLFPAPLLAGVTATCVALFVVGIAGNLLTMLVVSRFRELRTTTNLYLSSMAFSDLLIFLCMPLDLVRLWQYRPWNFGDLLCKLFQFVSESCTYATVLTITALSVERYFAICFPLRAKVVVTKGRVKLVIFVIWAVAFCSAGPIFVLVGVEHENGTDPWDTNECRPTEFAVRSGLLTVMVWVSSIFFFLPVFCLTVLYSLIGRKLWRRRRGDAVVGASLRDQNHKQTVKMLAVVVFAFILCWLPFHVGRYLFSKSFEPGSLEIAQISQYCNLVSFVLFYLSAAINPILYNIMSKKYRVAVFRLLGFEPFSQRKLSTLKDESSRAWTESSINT
How it was run: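 hGHSR1a stably cloned into CHO line carrying CRE-luciferase reporter (six CRE upstream of firefly luciferase). Cells plated in MEM with 10% dialysed FBS. Stimulation medium held 0.1 µM forskolin and 3 nM human ghrelin. Luciferase read by photon counting.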

[2] = target: T1, Growth hormone secretagogue receptor type 1; test: Displacement of [125I]-ghrelin from human GHSR1 expressed in CHO-CREluc cells after 1 hr by scintillation counting; type: cell-based
How it was run: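 Crude membranes from CHO-CREluc-hGHSR1a cells were homogenized in TM buffer (10 mM Tris-HCl pH 7.4, 10 mM MgCl2) and spun at 40,000g. Incubated 1 h in TM buffer with 0.25% BSA and 10% dialysed FBS, 0.25 nM [125I] human ghrelin and increasing compound concentrations. Harvested on PEI-pretreated GF/B filters and washed with cold buffer. Bound radioactivity counted by scintillation.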

P-glycoprotein = test: P-glycoprotein-mediated efflux ratio of the compound; type: ADME; details: not told
Mus musculus [3] = test: Effect of glucose tolerance in fasted C57/BL6N mouse assessed as inhibition of glucose excursion at 30 mg/kg, po measured after 20 to 120 mins by IPGTT
Rattus norvegicus [4] = test: Inhibition of ghrelin induced food intake in CD rat at 10 mg/kg, ip administered 30 mins prior to icv ghrelin challenge measured after 4 hrs; type: functional; details: route intraperitoneal
How it was run: (§1)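 Adult male CD rats (200–300 g) fitted with lateral-ventricle cannulae. Dosed 10 mg/kg ip 30 min before icv rat ghrelin (10 µg/rat in 15 µl) or saline. Cumulative food intake measured hourly for 4 h, n=6–7 per group.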

Rattus norvegicus [5] = test: Inhibition of ghrelin-induced gastric emptying in CD rat at 3 mg/kg, ip; type: functional; details: Stomach, route intraperitoneal
How it was run: (§2)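 24 h fasted male CD rats dosed ip (vehicle 2 ml/kg), then given rat ghrelin 20 µg/kg iv. BaSO4 meal (75% w/v in 0.5% CMC, 1 ml/100 g) given by gavage. Stomach content weighed at 0 or 60 min and compared with drug-free controls killed at t=0.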

Rattus norvegicus [6] = test: Inhibition of ghrelin-induced gastric emptying in CD rat at 10 mg/kg, ip; type: functional; details: Stomach, route intraperitoneal; how it was run: as §2
[7] = Permeability across human Caco2/TC7 cells assessed as compound recovery; type: ADME, cell-based; details: Caco-2, read-out: permeability
[8] = Permeability across human Caco2/TC7 cells compound transport; type: ADME, cell-based; details: Caco-2, read-out: permeability
[9] = Drug metabolism in mouse liver microsomes at 5 uM after 24 hrs; type: ADME, Microsome; details: read-out: Drug metabolism
How it was run: (§3)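 Compound at 5 µM incubated 24 h with isolated hepatic microsomal fractions from mouse, rat or human.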

[10] = Drug metabolism in rat liver microsomes at 5 uM after 24 hrs; type: ADME, Microsome; details: read-out: Drug metabolism; how it was run: as §3
[11] = Drug metabolism in human liver microsomes at 5 uM after 24 hrs; type: ADME, Microsome; details: read-out: Drug metabolism; how it was run: as §3
Hepatocyte = test: Intrinsic clearance in human hepatocytes assessed per million cells at 5 uM; type: ADME, cell-based
[12] = Binding affinity at adenosine receptor at 10 uM
[13] = Binding affinity at adrenergic receptor at 10 uM
[14] = Binding affinity at cannbinoids receptor at 10 uM
[15] = Binding affinity at dopamine receptor at 10 uM
[16] = Binding affinity at histamine receptor at 10 uM
[17] = Binding affinity at muscarinic receptor at 10 uM
[18] = Binding affinity at opioids receptor at 10 uM
[19] = Binding affinity at serotonin receptor at 10 uM
[20] = Binding affinity at vasopressin receptor at 10 uM
Rattus norvegicus [21] = test: Inhibition of ghrelin-induced gastric emptying in ip dosed CD rat; type: functional, organism-based; details: Stomach; how it was run: as §2
Rattus norvegicus [22] = test: Inhibition of gastric emptying in CD rat at 3 mg/kg, ip; type: functional; details: Stomach, route intraperitoneal
How it was run: (§4)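 24 h fasted male CD rats dosed ip (vehicle 2 ml/kg), no ghrelin. BaSO4 meal (75% w/v in 0.5% CMC, 1 ml/100 g) given by gavage. Rats killed at 0 or 60 min and stomach content weighed. Result expressed relative to the mean content of drug-free controls killed at t=0.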

Rattus norvegicus [23] = test: Inhibition of gastric emptying in CD rat at 10 mg/kg, ip; type: functional; details: Stomach, route intraperitoneal; how it was run: as §4
Mus musculus [24] = test: Inhibition of ghrelin-induced food intake in fasted C57/BL6N mouse at 10 mg/kg, ip up to 6 hrs; type: functional, organism-based; design: dose 10 mg/kg
How it was run: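 Male C57BL/6 mice fasted overnight and dosed ip 10 mg/kg (vehicle 10 ml/kg) 1 h before refeeding. Cumulative food intake recorded after food return.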

Rattus norvegicus [25] = test: Inhibition of ghrelin induced food intake in CD rat at 10 mg/kg, ip administered 30 mins prior to icv ghrelin challenge measured after 1 hr; type: functional; details: route intraperitoneal; how it was run: as §1
Rattus norvegicus [26] = test: Inhibition of ghrelin induced food intake in CD rat at 10 mg/kg, ip administered 30 mins prior to icv ghrelin challenge measured after 2 hrs; type: functional; details: route intraperitoneal; how it was run: as §1
Rattus norvegicus [27] = test: Inhibition of ghrelin induced food intake in CD rat at 10 mg/kg, ip administered 30 mins prior to icv ghrelin challenge measured after 3 hrs; type: functional; details: route intraperitoneal; how it was run: as §1
Mus musculus [28] = test: Effect of glucose tolerance in fasted C57/BL6N mouse assessed as inhibition of glucose excursion at 30 mg/kg, po administered 30 mins before glucose challenge measured after 20 to 120 mins by IPGTT; type: functional
How it was run: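 Male C57/Bl6N mice fasted 16–18 h, then given 30 mg/kg or vehicle by oral gavage. Fasting glucose read from tail blood 30 min after dosing. Glucose 2 g/kg ip given 30 min later, with glucose measured at 20–120 min. […] calculated by trapezoidal method and expressed as % of vehicle AUC.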

[29] = Binding affinity at receptor at 10 uM

Compound: CN1CCN(CC(=O)N[C@]2(c3ccc(Cl)cc3)C(=O)Nc3cc(Cl)c(Cl)cc32)CC1
IC50 [1]: 47 nM
Ki [2]: 249 nM

Compound: Cc1ccc2c(c1Cl)C(NC(=O)CN1CCN(C)CC1)(c1ccc(Cl)cc1)C(=O)N2 (racemic)
IC50 [1]: 1160 nM

Compound: CN1CCN(CC(=O)NC2(c3ccc(C(C)(C)C)cc3)C(=O)Nc3cc(Cl)c(Cl)cc32)CC1 (single isomer, unassigned; (+))
IC50 [1]: 1470 nM

Compound: Cc1cc2c(cc1Cl)NC(=O)C2(NC(=O)CN1CCN(C)CC1)c1ccc(Cl)cc1 (racemic)
IC50 [1]: 213 nM
Ki [2]: 392 nM

Compound: CN(C)C1CCN(CC(=O)NC2(c3ccc(Cl)c(Cl)c3)C(=O)Nc3cc(Cl)cc(Cl)c32)CC1 (single isomer, unassigned; (+))
IC50 [1]: 239 nM

Compound: CN1CCCN(CC(=O)NC2(c3ccc(Cl)c(Cl)c3)C(=O)Nc3cc(Cl)cc(Cl)c32)CC1 (single isomer, unassigned; (+))
IC50 [1]: 64 nM

Compound: CCC1=C(C)CN(C(=O)NCCc2ccc(S(=O)(=O)NC(=O)N[C@H]3CC[C@H](C)CC3)cc2)C1=O
inhibition (Mus musculus [3]): Active

Compound: Cc1cc2c(cc1Cl)C(NC(=O)CN1CCN(C)CC1)(c1ccc(Cl)cc1)C(=O)N2 (single isomer, unassigned; (+))
IC50 [1]: 251 nM

Compound: CN(C)[C@@H]1CCN(CC(=O)NC2(c3ccc(Cl)c(Cl)c3)C(=O)Nc3cc(Cl)cc(Cl)c32)C1 (stereo partly drawn)
IC50 [1]: 25 nM

Compound: CCN1CCN(CC(=O)NC2(c3ccc(Cl)c(Cl)c3)C(=O)Nc3cc(Cl)cc(Cl)c32)CC1 (single isomer, unassigned; (+))
inhibition in vivo at 10 mg/kg (Rattus norvegicus [4]): 53%
inhibition in vivo at 3 mg/kg (Rattus norvegicus [5]): 55%
inhibition in vivo at 10 mg/kg (Rattus norvegicus [6]): 62%
IC50 [1]: 7 nM
Ki [2]: 8 nM
recovery [7]: 51.8%
Papp [8]: 0.385 ×10⁻⁶ cm/s
metabolised at 24 h, 5 µM [9]: 44%
metabolised at 24 h, 5 µM [10]: 45%
metabolised at 24 h, 5 µM [11]: 41%
CLint (Hepatocyte): 0.097 mL/h/10⁶ cells
efflux ratio (P-glycoprotein): 6.6
Activity [12]: inactive
Activity [13]: inactive
Activity [14]: inactive
Activity [15]: inactive
Activity [16]: inactive
Activity [17]: inactive
Activity [18]: inactive
Activity [19]: inactive
Activity [20]: inactive
inhibition (Rattus norvegicus [21]): Dose-dependent effect
inhibition in vivo at 3 mg/kg (Rattus norvegicus [22]): 68%
inhibition in vivo at 10 mg/kg (Rattus norvegicus [23]): 55%
inhibition (Mus musculus [24]): Active
inhibition in vivo at 10 mg/kg (Rattus norvegicus [25]): 58%
inhibition in vivo at 10 mg/kg (Rattus norvegicus [26]): 60%
inhibition in vivo at 10 mg/kg (Rattus norvegicus [27]): 61%
inhibition in vivo at 30 mg/kg (Mus musculus [28]): 32%
Activity [29]: inactive

Compound: CC1CCN(CC(=O)NC2(c3ccc(Cl)cc3)C(=O)Nc3cc(Cl)c(Cl)cc32)CC1 (racemic)
IC50 [1]: 2540 nM

Compound: Cc1cc2c(cc1Cl)NC(=O)C2(NC(=O)CN1CCN(Cc2ccccc2)CC1)c1ccc(Cl)cc1 (racemic)
IC50 [1]: > 10000 nM

Compound: CN1CCN(CC(=O)NC2(c3ccc(Cl)cc3)C(=O)Nc3cc(Cl)ccc32)CC1 (single isomer, unassigned; (+))
IC50 [1]: 140 nM

Compound: COc1ccc(C2(NC(=O)CN3CCN(C)CC3)C(=O)Nc3cc(Cl)c(C)cc32)cc1 (single isomer, unassigned; (+))
IC50 [1]: 525 nM

Compound: Cc1cc2c(cc1Cl)NC(=O)C2(NC(=O)CN1CCN(C)CC1)c1ccc(Cl)c(Cl)c1 (racemic)
IC50 [1]: 220 nM
Ki [2]: > 1000 nM

Compound: CN(C)[C@H]1CCN(CC(=O)NC2(c3ccc(Cl)c(Cl)c3)C(=O)Nc3cc(Cl)cc(Cl)c32)C1 (stereo partly drawn)
IC50 [1]: 110 nM

Compound: CCN1CCN(CC(=O)NC2(c3ccc(Cl)c(Cl)c3)C(=O)Nc3cc(Cl)cc(Cl)c32)CC1=O (single isomer, unassigned; (+))
IC50 [1]: 2780 nM

Continued, values first:

IC50 [1]: 72 nM
Ki [2]: 44 nM
Compound: CN1CCN(CC(=O)NC2(c3ccc(Cl)cc3)C(=O)Nc3cc(Cl)cc(Cl)c32)CC1 (single isomer, unassigned; (+))

IC50 [1]: > 10000 nM
Compound: CN1CCN(CC(=O)NC2(c3ccc(Cl)cc3)C(=O)Nc3cc(Cl)c(Cl)cc32)CC1 (single isomer, unassigned; (-))

IC50 [1]: 700 nM
Compound: COc1ccc(C2(NC(=O)CN3CCN(C)CC3)C(=O)Nc3cc(Cl)c(Cl)cc32)cc1 (single isomer, unassigned; (+))

IC50 [1]: 47 nM
Compound: CCN1CCCC(CC(=O)NC2(c3ccc(Cl)c(Cl)c3)C(=O)Nc3cc(Cl)cc(Cl)c32)C1 (single isomer, unassigned; (+))

IC50 [1]: 1390 nM
Compound: CN1CCN(CC(=O)NC2(c3ccc(Cl)cc3)C(=O)Nc3c(Cl)cc(Cl)cc32)CC1 (single isomer, unassigned; (+))

IC50 [1]: 38 nM
Ki [2]: 121 nM
Compound: C=CCN1CCN(CC(=O)NC2(c3ccc(Cl)c(Cl)c3)C(=O)Nc3cc(Cl)cc(Cl)c32)CC1 (single isomer, unassigned; (+))

IC50 [1]: > 10000 nM
Compound: Cc1cc2c(cc1Cl)NC(=O)C2(NC(=O)CN1CCNCC1)c1ccc(Cl)cc1 (racemic)

IC50 [1]: 1 nM
Ki [2]: 3 nM
efflux ratio (P-glycoprotein): 58
Compound: CCN1CCC(CC(=O)NC2(c3ccc(Cl)c(Cl)c3)C(=O)Nc3cc(Cl)cc(Cl)c32)CC1 (single isomer, unassigned; (+))

IC50 [1]: 129 nM
Ki [2]: 286 nM
Compound: CCN1CCN(CC(=O)NC2(c3ccc(Cl)cc3)C(=O)Nc3cc(Cl)c(C)cc32)CC1 (racemic)

IC50 [1]: 1180 nM
Compound: Cc1cc2c(cc1Cl)NC(=O)C2(NC(=O)CN1CCN(C)CC1)c1cccc(Cl)c1 (racemic)

IC50 [1]: 24 nM
Compound: CN1CCN(CC(=O)NC2(c3ccc(Cl)c(Cl)c3)C(=O)Nc3cc(Cl)cc(Cl)c32)CC1 (single isomer, unassigned; (+))

IC50 [1]: 273 nM
Compound: CN1CCN(CC(=O)NC2(c3ccc(Cl)cc3)C(=O)Nc3cc(Cl)c(Cl)c(Cl)c32)CC1 (racemic)

IC50 [1]: > 10000 nM
Compound: Cc1cc2c(cc1Cl)NC(=O)C2(NC(=O)CN1CCN(C)CC1)c1ccc(Cl)cc1Cl (racemic)

IC50 [1]: > 10000 nM
Compound: CN(C)CCN(C)CC(=O)NC1(c2ccc(Cl)cc2)C(=O)Nc2cc(Cl)c(Cl)cc21 (racemic)

IC50 [1]: 111 nM
Compound: CN1CCN(CC(=O)NC2(c3ccc(Cl)c(Cl)c3)C(=O)Nc3cc(Cl)ccc32)CC1 (single isomer, unassigned; (+))

IC50 [1]: 110 nM
Ki [2]: 202 nM
Compound: CCN1CCN(CC(=O)NC2(c3ccc(Cl)cc3)C(=O)Nc3cc(Cl)c(Cl)cc32)CC1 (racemic)

IC50 [1]: > 10000 nM
Compound: Cc1cc2c(cc1Cl)NC(=O)C2(NC(=O)CN1CCN(C)CC1)c1ccccc1Cl (racemic)

IC50 [1]: > 10000 nM
Compound: Cc1cc2c(cc1Cl)NC(=O)C2(NC(=O)CN1CCN(c2ccncc2)CC1)c1ccc(Cl)cc1 (racemic)
